We go through one compound from ChEMBL document CHEMBL1811823, “Quinazolinone linked pyrrolo[2,1-c][1,4]benzodiazepine (PBD) conjugates: Design, synthesis and biological evaluation as potential anticancer agents” (2010).

The ΔTm is the change in melting temperature against a reference sample. Broadly, the GI50 is the concentration at which growth is held to half of that of the control.

Calls of active or inactive are those of the source. The calls are words filed in the database; no cut-off is given here.

The subject of assay [1] is Nucleic Acid. Nature of the assay: Binding affinity to calf thymus DNA assessed as change in melting temperature at 20 uM at pH 7 incubated for 18 hrs at 37 degC by thermal denaturation assay. The assay is classed as nucleic-acid assay. To be noted: Bos taurus. Put shortly:
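CT-DNA (100 µM in phosphate) with 20 µM ligand, 1:5 [PBD]/[DNA], in 10 mM sodium phosphate/1 mM Na2EDTA buffer pH 7.00. Ligand added from methanol solution; incubated at 37 °C for 0 or 18 h. A260 monitored while heating 1 °C/min over 40–90 °C. Tm taken from d(A260)/dT maxima; ΔTm = Tm(DNA+PBD) − Tm(DNA alone). Values are means of at least three determinations, corrected for methanol cosolvent.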

Assay [2] relates to MCF7. Nature of the assay: Growth inhibition of human MCF7 cells after 48 hrs by SRB assay. The format is functional. To be noted: MCF7, 48 h. Put shortly:
(§1)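 Cells grown in RPMI 1640 with 10% FBS and 2 mM L-glutamine, plated at densities set by doubling time, pre-incubated 24 h at 37 °C/5% CO2. Drug tested at 0.1, 1, 10 and 100 µM in triplicate wells for 48 h continuous exposure. Cells fixed with cold TCA (final 10%) 60 min at 4 °C, stained with 0.4% SRB, dye eluted in 10 mM Tris. Absorbance read at 540 nm (690 nm reference); percent growth calculated relative to control wells.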

Assay [3] has as its system ZR-75-1. Briefly: Growth inhibition of human ZR-75-1 cells after 48 hrs by SRB assay. The format is functional. The note with it: ZR-75-1, 48 h. In outline: (§2)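 SRB assay with 48 h continuous exposure. Cells were grown in RPMI 1640 with 10% FBS and 2 mM L-glutamine and preincubated 24 h at 37 °C, 5% CO2. Compounds were tested at four concentrations (0.1, 1, 10, 100) in triplicate wells. Cells were fixed with cold TCA (10% final) for 60 min at 4 °C, stained 20 min with 0.4% SRB in 1% acetic acid, and the dye eluted with 10 mM Tris. A540 was read against a 690 nm reference. Percent growth is relative to control wells on each plate.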
In general terms: Sulforhodamine B stains cellular protein and so reports cell mass.

The subject of assay [4] is A549. Nature of the assay: Growth inhibition of human A549 cells after 48 hrs by SRB assay. The assay is classed as functional. To be noted: A549, 48 h. Put shortly: as §1
Assay [5] deals with HOP-62. Nature of the assay: Growth inhibition of human HOP62 cells after 48 hrs by SRB assay. The format is functional. To be noted: HOP-62, 48 h. Put shortly:
as §1

The subject of assay [6] is SiHa. Briefly: Growth inhibition of human SiHa cells after 48 hrs by SRB assay. The assay is classed as functional. In outline: as §2
Assay [7] has as its system COLO 205. Nature of the assay: Growth inhibition of human COLO205 cells after 48 hrs by SRB assay. The format is functional. The note with it: COLO 205, 48 h. In outline:
as §1

In assay [8] the test system is KB. Briefly: Growth inhibition of human KB cells after 48 hrs by SRB assay. The format is functional. Put shortly: as §1
A short description of assay [9]: Growth inhibition of human Gurav cells after 48 hrs by SRB assay. The format is functional. In outline: as §1
Assay [10] can be described thus: Growth inhibition of human DWD cells after 48 hrs by SRB assay. The format is functional. Put shortly: as §1
In assay [11] the test system is PC-3. Briefly: Growth inhibition of human PC3 cells after 48 hrs by SRB assay. The assay is classed as functional. The note with it: PC-3, 48 h. In outline:
as §1

Assay [12] relates to A2780. Briefly: Growth inhibition of human A2780 cells after 48 hrs by SRB assay. The assay is classed as functional. To be noted: A2780, 48 h. In outline:
as §1

The subject of assay [13] is A-375. Briefly: Cytotoxicity against human A375 cells assessed as cell viability after 24 hrs by MTT assay. The format is functional. Put shortly: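 A375 cells seeded at 10,000/well, incubated overnight, then treated for 24 h. MTT added at 10% of culture volume for 2 h at 37 °C. Formazan dissolved in 20% SDS/50% DMF overnight at 37 °C; absorbance read at 570 nm against a medium blank. Viability expressed as percent of untreated cells.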
Background: Tetrazolium dyes change colour on reduction, which living cells bring about.

For assay [14], the system named is A-375. Briefly: Induction of apoptosis in human A375 cells assessed as sub-G1 phase accumulation at 4 uM after 24 hrs by propidium iodide staining based flow cytometry. The format is functional. In outline:
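A375 cells (5×10^5 per 60 mm dish) were grown 24 h, then treated 24 h at 0–4 µM. Cells were harvested with trypsin-EDTA, fixed in ice-cold 70% ethanol for 30 min at 4 °C, treated with RNase A (1 mg/ml) for 30 min at 37 °C, and stained with propidium iodide. Cell-cycle distribution, including the sub-G1 fraction, was measured by flow cytometry. DMSO-exposed cells were the control.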
Background: Flow cytometry measures light scatter and fluorescence of single cells or particles in a stream.

In assay [15] the test system is A-375. Nature of the assay: Cell cycle arrest in human A375 cells assessed as decrease in G2/M phase at 4 uM after 24 hrs by propidium iodide staining based flow cytometry. The format is functional. Also on record: scale not given: the % may be the effect or the level left. Put shortly:
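A375 melanoma cells (DMEM, 10% FCS, 37 °C, 5% CO2) seeded at 5×10^5 per dish and grown 24 h, then exposed to 0–4 µM for 24 h. Harvested with trypsin-EDTA, fixed in ice-cold 70% ethanol, RNase A treated (1 mg/ml, 37 °C, 30 min), stained with propidium iodide and analysed by flow cytometry for phase distribution.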

Assay [16] deals with A-375. Nature of the assay: Increase in p53 protein expression in human A375 cells at 4 uM after 24 hrs by Western blot. The assay is classed as functional, cell-based. Put shortly:
(§3)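 A375 cells (DMEM, 10% FCS, 37 °C, 5% CO2) were treated at 4 µM for 24 h. Lysates were loaded at 30 µg protein/lane on 12% SDS-PAGE and transferred to PVDF. Membranes were blocked 2 h in TBST, incubated with primary antibody overnight at 4 °C (p53 1:100, p27 1:500, NF-κB p65 1:500), then HRP secondary 1 h, with chemiluminescent detection. β-actin was the loading control; untreated and DMSO controls were run.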

In assay [17] the test system is A-375. Nature of the assay: Increase in p27 protein expression in human A375 cells at 4 uM after 24 hrs by Western blot. The assay is classed as functional, cell-based. In outline: as §3
The subject of assay [18] is A-375. Briefly: Inhibition of NF-kappaB signaling in human A375 cells at 4 uM after 24 hrs by Western blot. The assay is classed as cell-based. Put shortly:
as §3

For assay [19], the system named is A-375. Briefly: Increase in cytochrome C release in human A375 cells at 4 uM after 24 hrs by Western blot. The format is functional, cell-based. Put shortly:
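Western blot of A375 cell lysates after 24 h exposure at 4 µM, with 30 µg protein/lane on 12% SDS-PAGE and transfer to PVDF. Probed overnight at 4 °C with anti-cytochrome c (1:500), then HRP secondary and chemiluminescence. β-actin was the loading control; untreated and DMSO-only cells served as controls.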

Assay [20] relates to A-375. Briefly: Increase in active caspase-3 protein level in human A375 cells at 4 uM after 24 hrs by Western blot. The format is functional, cell-based. Put shortly: (§4)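 A375 cells were exposed 24 h at 4 µM. Lysates (30 µg/lane) were run on 12% SDS-PAGE and transferred to PVDF, then probed overnight at 4 °C with anti-cleaved caspase-3 (1:200, detects 21 kDa) or anti-PARP (1:2000, detects 113 and 85 kDa). HRP secondary and chemiluminescence were used. β-tubulin was the loading control; untreated and DMSO controls were included.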

In assay [21] the test system is A-375. Nature of the assay: Increase in active PARP cleavage product (85kDa) level in human A375 cells at 4 uM after 24 hrs by Western blot. The assay is classed as functional, cell-based. Put shortly: as §4
In assay [22] the test system is A-375. Briefly: Decrease in Bcl-2 mRNA expression in human A375 cells at 4 uM after 24 hrs by RT-PCR.

For the compound `COc1cc2c(cc1OCCCCCOc1ccc3nc(C)n(-c4ccc(F)c(Cl)c4)c(=O)c3c1)N=C[C@@H]1CCCN1C2=O`, the ΔTm in assay [1] amounted to 2.3 °C. In addition, the GI50 in [2] was under 100 nM; in [3], 150 nM; in assay [4] it was 130 nM; in assay [5], 140 nM; in assay [6], 170 nM; in assay [7], 130 nM. Further, the GI50 in assay [8] is 150 nM; in assay [9] it was under 100 nM; in assay [10], 130 nM; in assay [11] it was 170 nM; in [12], 110 nM. Further, the Activity came out at 58.72% in assay [13], 24.1% in assay [14] and 11.92% in assay [15]. The outcome in [16], in assay [17], in [19], in [20] and in assay [21] was Active. Also, in assay [18], the inhibition result was “Active”. Besides, the “Decrease in Bcl-2 mRNA expression” value in [22] is “Active”.
